One data set addresses T1, Cytochrome P450 2B6 (Homo sapiens, UniProt P20813).
T1 sequence (P20813 whole entry): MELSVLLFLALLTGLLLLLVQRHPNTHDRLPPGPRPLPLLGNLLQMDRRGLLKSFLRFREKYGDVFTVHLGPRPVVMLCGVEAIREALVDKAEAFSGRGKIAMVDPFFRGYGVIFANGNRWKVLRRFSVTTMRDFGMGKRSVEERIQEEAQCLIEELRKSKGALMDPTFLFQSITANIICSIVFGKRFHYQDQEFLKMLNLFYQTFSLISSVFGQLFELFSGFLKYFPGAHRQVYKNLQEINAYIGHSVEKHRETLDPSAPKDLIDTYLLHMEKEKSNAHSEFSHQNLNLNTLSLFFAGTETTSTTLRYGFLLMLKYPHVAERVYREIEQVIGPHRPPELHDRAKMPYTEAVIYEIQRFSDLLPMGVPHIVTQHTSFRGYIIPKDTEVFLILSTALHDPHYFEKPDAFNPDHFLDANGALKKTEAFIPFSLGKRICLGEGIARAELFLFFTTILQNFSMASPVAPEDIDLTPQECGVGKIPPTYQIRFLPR
The data set is described as follows: Drug metabolism assessed as human CYP2B6-mediated metabolism. The data set is classed as ADME. Conditions: recombinant enzyme; call rule not given here.

Data set [1] has as its target T2, Solute carrier organic anion transporter family member 1B3 (Homo sapiens, UniProt Q9NPD5).
T2 sequence (Q9NPD5 whole entry): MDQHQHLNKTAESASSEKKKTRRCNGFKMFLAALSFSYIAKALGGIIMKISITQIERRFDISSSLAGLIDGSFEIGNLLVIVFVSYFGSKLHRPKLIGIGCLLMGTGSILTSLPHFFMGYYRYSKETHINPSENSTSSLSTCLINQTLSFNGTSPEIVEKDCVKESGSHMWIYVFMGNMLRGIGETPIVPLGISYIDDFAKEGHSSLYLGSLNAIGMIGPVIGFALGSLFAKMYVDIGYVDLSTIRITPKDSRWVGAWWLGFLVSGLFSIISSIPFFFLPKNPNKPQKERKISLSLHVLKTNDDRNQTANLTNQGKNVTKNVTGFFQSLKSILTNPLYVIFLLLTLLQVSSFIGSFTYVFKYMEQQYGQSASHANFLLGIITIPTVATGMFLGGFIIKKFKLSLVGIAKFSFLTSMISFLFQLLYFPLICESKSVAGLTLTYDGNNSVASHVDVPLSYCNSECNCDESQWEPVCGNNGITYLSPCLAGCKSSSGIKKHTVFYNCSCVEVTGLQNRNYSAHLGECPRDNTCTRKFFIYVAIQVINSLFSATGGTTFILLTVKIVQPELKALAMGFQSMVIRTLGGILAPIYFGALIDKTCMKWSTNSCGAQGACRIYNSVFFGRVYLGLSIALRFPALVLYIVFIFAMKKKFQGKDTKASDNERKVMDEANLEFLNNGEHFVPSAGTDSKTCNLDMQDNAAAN
As to the kind of experiment: Inhibition of human OATP1B3 assessed as reduction in intracellular probe substrate accumulation upto 100 uM by microplate scintillation counter analysis relative to control. In kind it is cell-based. A digest of the protocol:
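Cellular uptake-inhibition assays used Chinese hamster ovary, HEK293 or MDCKII cells stably expressing the respective human SLC transporter, run alongside the corresponding control cells. Inhibitor was tested at concentrations up to 100 μM.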

Data set [2] can be described thus: Cmax in human at 900 mg, po administered as single dose. In kind it is ADME, organism-based. The arrangement: route oral, dose 900 mg. Particulars: in vivo.
The nature of data set [3]: Toxicity in Beagle dog assessed as increase in total leukocyte and eosinophil counts at >= 100 mg/kg, po and measured after 13 weeks. The data set is classed as organism-based, Canis lupus familiaris. Particulars: in vivo, 2184 h.
A short description of data set [4]: Inhibition of P-gp in MDCK-MDR1 cells assessed as reduction in basal to apical transport of paclitaxel measured after 120 mins by LC-MS/MS analysis. In kind it is cell-based. Particulars: Canis lupus familiaris, MDCK-MDR1, 2 h.
Data set [5] has as its target T3, Broad substrate specificity ATP-binding cassette transporter ABCG2 (Homo sapiens, UniProt Q9UNQ0).
T3 sequence (Q9UNQ0 whole entry): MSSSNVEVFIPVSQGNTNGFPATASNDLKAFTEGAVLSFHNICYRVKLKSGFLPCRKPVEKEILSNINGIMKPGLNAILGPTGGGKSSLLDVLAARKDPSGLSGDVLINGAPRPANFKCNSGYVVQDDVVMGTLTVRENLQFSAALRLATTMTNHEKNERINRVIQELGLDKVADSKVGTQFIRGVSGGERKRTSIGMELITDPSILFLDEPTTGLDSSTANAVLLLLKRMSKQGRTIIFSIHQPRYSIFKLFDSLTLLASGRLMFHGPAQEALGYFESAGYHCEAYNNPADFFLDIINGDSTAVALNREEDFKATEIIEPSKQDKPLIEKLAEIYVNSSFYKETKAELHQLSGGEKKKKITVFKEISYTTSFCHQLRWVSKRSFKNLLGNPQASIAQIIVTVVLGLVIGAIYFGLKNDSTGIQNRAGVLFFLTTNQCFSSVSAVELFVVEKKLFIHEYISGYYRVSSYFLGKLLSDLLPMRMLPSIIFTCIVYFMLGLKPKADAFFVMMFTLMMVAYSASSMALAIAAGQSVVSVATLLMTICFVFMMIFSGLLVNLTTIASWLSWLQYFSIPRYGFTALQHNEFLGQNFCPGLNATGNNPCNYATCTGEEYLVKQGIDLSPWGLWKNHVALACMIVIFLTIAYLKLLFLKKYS
As to the kind of experiment: Inhibition of sulfasalazine-stimulated BCRP ATP ase activity (unknown origin).

Data set [6] is described as follows: Toxicity in Beagle dog at 200 mg/kg, po administered as repeated dose and measured upto 13 weeks. The data set is classed as organism-based, Canis lupus familiaris. Conditions: in vivo, 2184 h.
A short description of data set [7]: AUClast in Sprague-Dawley rat at 6 mg/kg, iv measured upto 24 hrs by LC-MS/MS analysis. The data set is classed as ADME, organism-based. Also noted: route intravenous, dose 6 mg/kg, time <=24. Particulars: in vivo.
A short description of data set [8]: Drug absorption in fed Beagle dog plasma at 6 mg/kg, po measured upto 24 hrs in presence of 3 mg/kg encequidar by LC-MS/MS analysis. Conditions: in vivo. In kind it is ADME, organism-based, Canis lupus familiaris.
The subject of another data set is NCI-H460. As to the kind of experiment: Antitumor activity against human NCI-H460 cells xenografted in athymic nude mouse assessed as median tumor growth delay at 40 mg/kg, po administered every other day for 4 doses in presence of 16 mg/kg encequidar and monitored for 48 days. In kind it is functional. Conditions: time 48 day. A digest of the protocol: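 Female athymic NCr-nu mice carried subcutaneous NCI-H460 xenografts. […] Tumor weights and body weights were followed for 48 days after implantation. Read-out was median tumor growth delay.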

With `COc1cc2c(cc1OC)CN(CCc1ccc(-n3nnc(-c4cc(OC)c(OC)cc4NC(=O)c4cc(=O)c5ccccc5o4)n3)cc1)CC2`, the Drug metabolism entry on Cytochrome P450 2B6 is recorded as “Metabolite_Notdetected”. In [1], the “inhibition (INH)” value is listed as less than 50%. In [2], this compound returned a Cmax of 6.6 ng/mL. In addition, the Activity entry in [3] is “Toxic”; in data set [6], “Non-Toxic”. Also, the IC50 in [4] is 35 nM; in data set [5] it was more than 3720 nM.

`CC(=O)O[C@H]1C(=O)[C@@]2(C)[C@H]([C@H](OC(=O)c3ccccc3)[C@]3(O)C[C@H](OC(=O)[C@H](O)[C@@H](NC(=O)c4ccccc4)c4ccccc4)C(C)=C1C3(C)C)[C@]1(OC(C)=O)CO[C@@H]1C[C@@H]2O` [PACLITAXEL] had an AUC(0-t) at 24 h in data set [7] of 2730 ng·h/mL. Besides, in data set [8], the Drug absorption result was “Not Active”. The Time in the data set on NCI-H460 was 8.7 days.

These data come from ChEMBL document CHEMBL4825663 (J Med Chem, 2021).
